Screening data: PubChem BioAssay, several laboratories
Sampled rows, rich in hits. Any-hit rate of the full collection: about 4.9%.
FLuc inhib CS: firefly luciferase enzyme inhibitors, primary screen, artefact control for luciferase-based inhibitor screens, biochemical, luminescence, ATPLite; Luciferin 4-monooxygenase (Photinus pyralis), P08659; inhibition, % at 10 µM; AID 1006, 2008; 10 min; 1.5% of 200,000 active;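 active = inhibition above about 50% when tested at 10 µM, limit read from the data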
Target sequence (P08659 whole entry, looked up): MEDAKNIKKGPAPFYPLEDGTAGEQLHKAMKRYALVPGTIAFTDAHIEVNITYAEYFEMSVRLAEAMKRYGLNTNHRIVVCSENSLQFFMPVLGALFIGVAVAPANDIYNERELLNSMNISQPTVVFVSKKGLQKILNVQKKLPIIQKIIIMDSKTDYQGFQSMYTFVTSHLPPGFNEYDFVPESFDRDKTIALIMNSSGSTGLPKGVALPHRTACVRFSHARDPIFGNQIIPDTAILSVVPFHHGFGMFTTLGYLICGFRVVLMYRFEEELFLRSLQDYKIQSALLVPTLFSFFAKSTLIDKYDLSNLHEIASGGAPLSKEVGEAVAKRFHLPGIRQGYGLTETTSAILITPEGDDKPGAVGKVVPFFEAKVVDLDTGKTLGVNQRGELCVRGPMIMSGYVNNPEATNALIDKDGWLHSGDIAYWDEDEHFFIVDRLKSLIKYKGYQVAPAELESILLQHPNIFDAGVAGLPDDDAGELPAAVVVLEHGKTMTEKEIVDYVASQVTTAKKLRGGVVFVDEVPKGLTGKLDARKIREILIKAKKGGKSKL
STAT1 blocker: STAT1 signaling inhibitors, primary screen, cell-based, HTS, luciferase reporter; NIH 3T3 STAT1-luciferase reporter, IFN-gamma, luminescence; inhibition, % at 5.5 µM; 0.35% of 200,000 active;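 active = inhibition above a set limit, the mean inhibition across all tested compounds plus 3 SD, cut at about 34% in these data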;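 note: 0% = IFN-gamma with DMSO and 100% = IFN-gamma with 300 µM nifuroxazide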
STAT1 act-1: STAT1 signaling activators, primary screen, cell-based, HTS, luciferase reporter; 2.6% of 200,000 active; NIH 3T3 STAT1-luciferase reporter, IFN-gamma, luminescence; 100% = IFN-gamma alone, no compound; activation (% of control), % at 5.5 µM;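 active = activation above the screen-wide mean activation plus 3 SD, cut at about 130% in these data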;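 note: raw ratio to IFN-gamma control signal so 100% means no change and 0% no light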
FLuc stim CS: FLuc activators, initial screening, artefact control for FLuc-dependent activation tests, biochemical, ATPlite luminescence | Luciferin 4-monooxygenase (Photinus pyralis), P08659 | ATPlite luciferase biochemical, 10 min; 0 = ATP-free wells, 1 = DMSO control | activation factor at 10 µM | 200,000 tested, under 10 active | AID 1027, 2008;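 active = luciferase activation factor, scaled between plate controls, of at least 2 with compound at 10 µM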
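Material: Luciferase/luciferin reagent mix | Doses: Test compounds dosed from 2 mM stocks in 100% DMSO | Timing: 10 min incubation after luciferase reagent addition, room temperature | Measured by: Luminescence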
STAT3 act-1: IL-6 driven STAT3 reporter potentiators, primary screen, U3A cells, luciferase, luminescence, MLSCN library; IL-6 STAT3-luciferase reporter; 100% = signal with IL-6 EC80 alone; AID 871, 2007; activation (% of control), % at 5.6 µM; 0.91% of 190,000 active;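 active = activation above the screen-wide mean of compound activation plus 3 SD, cut at about 130% in these data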;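 note: 0% = background luminescence of wells with medium and substrate only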
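Material: STAT1-lacking human U3A cells, STAT3 luciferase reporter | Benchmarks: IL-6-only wells as 100% reference | Probe or stimulus: IL-6 (33 ng/mL) | Timing: Compound 1 h, then IL-6 6 h at 37 °C | Detection: Luminescence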
STAT3 inh: IL-6 driven STAT3 reporter inhibitors, primary screen, U3A cells, luciferase, luminescence, MLSCN library; IL-6 STAT3-luciferase reporter; host cell line lacks STAT1; inhibition, % at 5.5 µM; 0.89% of 190,000 active; AID 862, 2007;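 active = inhibition above the mean inhibition across all screened compounds plus 3 SD, cut at about 44% in these data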;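 note: 0% = DMSO only wells and 100% = 100 µM nifuroxazide control wells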
STAT3 act-2: STAT3 reporter potentiators, retest of hits, confirmation, U3A cells, luciferase, luminescence; shares compounds with STAT3 act-1; IL-6 potentiation; U3A cells lack STAT1; 100 means same as IL-6 alone; potentiation (% of control), % at 5.7 µM; 64% of 1,200 active; AID 1267, 2008;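 active = percent activation of the STAT3 luciferase reporter above a set limit taken from the earlier primary screen, cut at about 130% in these data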;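 note: 0% = background signal of medium plus substrate and 100% = median of IL-6 with DMSO wells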
NFkB act STAT3ct: NF-kB reporter activators in human cells, counter-screen for STAT3 activator project | shares compounds with STAT3 act-1 | NF-kappaB reporter activation | activation (% of control), % at 5.7 µM | 11% of 1,200 active | AID 1309, 2008; in the data active = activation above about 120%;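 note: reporter induced by TNF-alpha stimulation; 100% = median of stimulated DMSO wells and 0% = no signal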
STAT1 act-2: STAT1 reporter activators, IFN-gamma induced, counter-screen for STAT3 activator project, cell-based, NIH 3T3, luciferase luminescence | shares compounds with STAT3 act-1 | NIH 3T3 STAT1-luciferase reporter | activation (% of control), % at 5.7 µM | 13% of 1,200 active;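 active = activation above the solvent-only control well mean plus 3 SD, set per screening run, cut at about 120% in these data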;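 note: 100% = IFN-gamma with DMSO median signal so 100% means no change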
Numbers without * were called inactive; x = no result given.

SMILES | FLuc inhib CS | STAT1 blocker | STAT1 act-1 | FLuc stim CS | STAT3 act-1 | STAT3 inh | STAT3 act-2 | NFkB act STAT3ct | STAT1 act-2
CN(C)S(=O)(=O)c1ccc(Nc2ccc(-c3ccc4c(c3)OCCO4)nn2)cc1 | 18 | 3 | 97 | 0.8 | 92 | 14 | x | x | x
Cc1ccccc1S(=O)(=O)Nc1nc2ccccc2nc1N1CCc2ccccc2C1 | 4 | 0 | 100 | 1 | 136* | -38 | 135* | 119 | 114
COc1ccc([N+](=O)[O-])cc1NC(=O)COC(=O)c1ccccn1 | -2 | 0 | 98 | 1 | 99 | 12 | x | x | x
COc1ccc(C)cc1S(=O)(=O)N(C)CC(=O)NC1CCCCCC1 | -8 | -7 | 103 | 1.1 | 136* | -38 | 99 | 109 | 97
Cc1cc(C)c2c(N)c(-c3nc4ccccc4[nH]3)sc2n1 | -10 | -16 | 114 | 1.1 | 171* | -76 | 182* | 117 | 111
C=CCNC(=O)NC(=O)COC(=O)/C(C#N)=C/c1ccc(OC)cc1 | -5 | -3 | 102 | 1 | 104 | -3 | x | x | x
CC(=O)NC(CCS(C)(=O)=O)C(=O)N1CCc2ccccc21 (stereo not given) | -6 | -6 | 106 | 1.1 | 137* | -41 | 116 | 102 | 100
O=[N+]([O-])c1ccc(S(=O)(=O)N2CCN(Cc3c[nH]c4ccccc34)CC2)cc1 | -8 | 14 | 93 | 1.1 | 152* | -62 | 155* | 105 | 100
N#Cc1c(C(F)(F)F)cc(-c2ccccc2)nc1SCCN1CCOCC1 | -2 | 11 | 90 | 1 | 152* | -56 | 146* | 105 | 96
CC(=O)NCCC(=O)N1CCc2c([nH]c3ccccc23)C1c1cccc(Cl)c1 (stereo not given) | -7 | -6 | 103 | 1.1 | 150* | -55 | 143* | 101 | 91
COc1cccc(-c2cc(=O)c3cc(NC(=O)c4ccc(N(C)C)cc4)ccc3[nH]2)c1 | -2 | -3 | 103 | 1 | 139* | -49 | 112 | 161* | 106
Cc1cc(C(=O)N2CCc3c([nH]c4ccccc34)C2c2cccc(Cl)c2)nn1C (stereo not given) | -1 | 1 | 99 | 1 | 153* | -53 | 202* | 112 | 122*
COc1ccc(N=C2S/C(=C\c3cc(C)n(C)c3C)C(=O)N2CC(C)C)cc1 | -1 | 3 | 97 | 1 | 103 | 4 | x | x | x
O=C/C(=C\Nc1ccc(C(=O)N2CCOCC2)cc1)c1nc2ccccc2o1 | -2 | 1 | 97 | 1 | 161* | -61 | 153* | 101 | 105
CCOc1cc(N2CCOCC2)c(OCC)cc1NC(=O)COc1ncnc2ccccc12 | -7 | -6 | 106 | 1.1 | 151* | -50 | 154* | 107 | 104
Cn1c2ccc(F)cc2c2ncn(CCN3CCOCC3)c(=O)c21 | -4 | -4 | 104 | 1 | 97 | 6 | x | x | x
CCOc1ccc(NC(=O)C(Cc2ccccc2)N2C(=O)c3cccc4cccc(c34)C2=O)cc1 (stereo not given) | -1 | 0 | 98 | 1 | 138* | -36 | 119 | 96 | 97
COc1ccc(/C=C/C(=O)c2ccccc2O)cc1 | 42 | -14 | 113 | 0.6 | 103 | -7 | x | x | x
Cc1ccnn1CC(=O)N/N=C/c1ccc2c(c1)OCO2 | 2 | -15 | 114 | 1 | 107 | -11 | x | x | x
Oc1ccc(Br)cc1-c1cc(-c2ccccc2)n[nH]1 | -2 | -4 | 104 | 1 | 141* | -46 | 125 | 104 | 101
COc1ccc(CCNC(=O)CSc2nnc(NC(C)=O)s2)cc1OC | -4 | 3 | 97 | 1 | 101 | -3 | x | x | x
O=C(COC(=O)c1ccc2c(c1)C(=O)N(Cc1ccncc1)C2=O)Nc1ccccc1[N+](=O)[O-] | -2 | 12 | 89 | 1 | 138* | -45 | 147* | 107 | 96
O=C(CN1CCC2(CC1)OCCO2)c1c[nH]c2ccccc12 | -1 | -3 | 102 | 1 | 148* | -54 | 123 | 105 | 98
CN(C)c1ccc(/C=N/NC(=O)c2ccccc2Cl)cc1 | 12 | -30 | 127 | 0.9 | 104 | -1 | x | x | x
COc1ccc(CCC(=O)N/N=C\c2cccs2)cc1 | -1 | -8 | 105 | 1 | 87 | 20 | x | x | x
SMILES | FLuc inhib CS | STAT1 blocker | STAT1 act-1 | FLuc stim CS | STAT3 act-1 | STAT3 inh | STAT3 act-2 | NFkB act STAT3ct | STAT1 act-2
N#Cc1ccc(CSc2nnc(Nc3ccccc3)s2)cc1 | -9 | 3 | 97 | 1.1 | 95 | 11 | x | x | x
CC(=O)c1cnc(Nc2ccccc2)s1 | -2 | -7 | 107 | 1 | 96 | 6 | x | x | x
O=C1Nc2ccc(Br)cc2C12NNc1ccccc1O2 (stereo not given) | -9 | 0 | 100 | 1.1 | 141* | -47 | 122 | 98 | 96
COc1ccccc1-c1n[nH]c(=S)n1-c1ccccc1 | 9 | 2 | 98 | 0.9 | 137* | -38 | 104 | 104 | 105
COc1ccccc1NC(=O)C1=C(C)NC(=O)NC1c1ccccc1[N+](=O)[O-] (stereo not given) | 3 | 12 | 88 | 1 | 144* | -44 | 138* | 104 | 99
C(=N\Nc1ncnc2sc3c(c12)CCC3)/c1cccs1 | -8 | 8 | 93 | 1.1 | 152* | -59 | 142* | 110 | 95
O=C(NC(=S)NC1CCSC1=O)c1cccs1 (stereo not given) | 0 | 0 | 100 | 1 | 99 | 5 | x | x | x
Cc1nc2sc3c(c2c(=O)[nH]1)CCC3 | -4 | -7 | 107 | 1 | 98 | 9 | x | x | x
Cc1ccc2nc(SCc3nnc(-c4ccccc4Br)o3)[nH]c2c1 | -2 | -1 | 101 | 1 | 140* | -45 | 124 | 100 | 99
CCOc1cc(C)c(C(C)C)cc1S(=O)(=O)n1cnc(C)c1 | -5 | 14 | 86 | 1 | 98 | 10 | x | x | x
S=C(NCc1ccncc1)NC1CCCCC1 | -5 | -2 | 100 | 1 | 97 | 8 | x | x | x
